The RNAGym collection of RNA variant scans (doi:10.1126/science.aae0568)
Fewer inactive variants are shown than the library holds.

B1: tRNA (parent)
chain: GUUCCGUUGGCGUAAUGGUAACGCGUCUCCCUCCUAAGGAGAAGACUGCGGGUUCGAGUCCCGUACGGAACG

Variants of: B1
Assay: yeast fitness relative to wild type (ratio to wild type); higher = fitter; tRNA-Arg(CCU), competitive growth, 37 C, YPD
How it was run: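 Gene amplicons from the start population and from each of six end populations were read by 100-nucleotide paired-end sequencing. Those end populations came from pooled Saccharomyces cerevisiae strains carrying tRNA-Arg(CCU) gene variants at the native locus, competed in YPD at 37°C for 24 hours. Fitness relative to wild type was worked out from changes in genotype frequencies. Genotypes needed ≥ 100 starting reads, and estimates < 0.5 were set to 0.5.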
With C22U G48A the yeast fitness was 0.89. For G23A C29G, the yeast fitness was 0.625. With G23A C29U the yeast fitness was 0.923. For G23A C29A, the yeast fitness was 0.536. In the case of C22U A45C, the yeast fitness is reported as 0.75. In the case of C22U A45U, the yeast fitness is reported as 0.909. For C22U C33U G52A C66U, the yeast fitness was no more than 0.5. C22U C30G A65C C66U showed a yeast fitness of 0.62. With C22U G25A A43G U54A C62U the yeast fitness was no more than 0.5. Variant C22U C27U G51A A57U C61G has a yeast fitness of no more than 0.5. C22U U28C C61A C62U showed a yeast fitness of no more than 0.5. For G23A C29G A45U C46U C60G C61U A69G, the yeast fitness was no more than 0.5. Work on C22U G44C A70U yielded a yeast fitness of 0.711. Work on C22U C27G A40G A42G yielded a yeast fitness of no more than 0.5. C22U C24G C30G G41C gave a yeast fitness of no more than 0.5. For C22U A43U C55G C61U, the yeast fitness was 0.659. For C22U C49U G58A, the yeast fitness was 0.621. With C22U G56A the yeast fitness was 0.734. For C22U G58A, the yeast fitness was 0.926. Variant C22U G58C has a yeast fitness of 0.883. For G23A A42G G51A C61U, the yeast fitness was no more than 0.5. G23A C27G C29U G56A gave a yeast fitness of no more than 0.5. For G23A C24U U35A C60A A69C, the yeast fitness was 0.607. G23A C24U G38C A70C gave a yeast fitness of no more than 0.5. With C22U G51C A65U the yeast fitness was no more than 0.5. Work on C22U C46U G51C yielded a yeast fitness of no more than 0.5. Work on C22U C61G A69G yielded a yeast fitness of 0.574. C22U C33U A42U A69C showed a yeast fitness of 0.629. Variant C22U C24G A69C has a yeast fitness of 0.539. Work on C22U C46G C55A yielded a yeast fitness of no more than 0.5. Variant C22U C33U A69C has a yeast fitness of 0.522. Variant C22U A45U C49A has a yeast fitness of no more than 0.5. C22U A45G G58C showed a yeast fitness of 0.608. In the case of G23A A43G U64C, the yeast fitness is reported as no more than 0.5. Work on C22U C29A A65U yielded a yeast fitness of no more than 0.5. C22U C24U C46U showed a yeast fitness of 0.654. C22U C55G C62A gave a yeast fitness of no more than 0.5. C22U U26C A37C G41C showed a yeast fitness of no more than 0.5. G23A C29G A45U C60G C61U A69G showed a yeast fitness of 0.59. With C22U U28C C29G C33A the yeast fitness was no more than 0.5. Work on C22U C24A G25U A42G yielded a yeast fitness of no more than 0.5. G23A A45G A69C gave a yeast fitness of 0.507. With C22U C34U C60G A69G the yeast fitness was 0.58. C22U A45C G50A showed a yeast fitness of 0.698. C22U U35C showed a yeast fitness of 0.731. In the case of C22U C55A A65G C66U, the yeast fitness is reported as 0.585. In the case of C22U G56C C60A C62G, the yeast fitness is reported as 0.523. In the case of C22U A43G A45C C46G G63A, the yeast fitness is reported as 0.635. C22U C27G C66U A69U gave a yeast fitness of no more than 0.5. Work on C22U U32G C34U A40G C66U yielded a yeast fitness of 0.647. Variant C22U C29G A40C A57C has a yeast fitness of no more than 0.5. In the case of C22U A45U A69U, the yeast fitness is reported as 0.804. For C22U C24U C33G C55G, the yeast fitness was no more than 0.5. Variant C22U G25A C33U A42C has a yeast fitness of no more than 0.5. Variant C22U C66U A69U has a yeast fitness of 0.6. Variant G23A A57C A65U has a yeast fitness of no more than 0.5. Work on C22U C24G C61A yielded a yeast fitness of 0.53. With G23A A37G G68A the yeast fitness was 0.682. For C22U G52A C60G, the yeast fitness was 0.503. C22U C31G C60G gave a yeast fitness of no more than 0.5. With C22U C33U A42U G52C A57C A65C the yeast fitness was no more than 0.5. C22U U26A A40G G67C gave a yeast fitness of no more than 0.5. For C22U G25A G41C U54G C61U, the yeast fitness was no more than 0.5. In the case of C22U C31G G56U, the yeast fitness is reported as 0.528. With C22U C34G G39A C49U the yeast fitness was no more than 0.5. In the case of G23A A36U G39C G50A, the yeast fitness is reported as no more than 0.5. Variant C22U C66U has a yeast fitness of 0.762. Variant C22U C66A has a yeast fitness of 0.716. C22U A42U G51C C62U A70U showed a yeast fitness of 0.505. C22U G39C C62U gave a yeast fitness of 0.51. Work on C22U A45G G56C yielded a yeast fitness of 0.602. G23A C29G C55A gave a yeast fitness of 0.536. For C22U U26A C29U A43C G52C U53A, the yeast fitness was no more than 0.5. Work on C22U C31G A43U C49U C60A A70G yielded a yeast fitness of no more than 0.5. Work on C22U C34G yielded a yeast fitness of 0.597. Work on C22U C24U yielded a yeast fitness of 0.885. In the case of C22U C24G, the yeast fitness is reported as 0.583. Work on C22U C33G C34A A43C A65U yielded a yeast fitness of no more than 0.5. For C22U C31G G50A, the yeast fitness was 0.606. In the case of C22U C34G A40C C46G, the yeast fitness is reported as no more than 0.5. With C22U C30A C55G the yeast fitness was no more than 0.5. For C22U C30U C49G, the yeast fitness was 0.556. For C22U C34U C55U, the yeast fitness was 0.586. For C22U C24G A36C A70C, the yeast fitness was no more than 0.5. Variant C22U C31A C60G has a yeast fitness of no more than 0.5. In the case of C22U C31A C60U, the yeast fitness is reported as no more than 0.5. In the case of C22U C34G G48C, the yeast fitness is reported as no more than 0.5. C22U C30G G52A gave a yeast fitness of 0.514. With G23A C24G the yeast fitness was no more than 0.5. Work on C22U C30U A37U C46G U64A G67A yielded a yeast fitness of no more than 0.5. C22U G23C C55U C60G A70C gave a yeast fitness of no more than 0.5. With C22U U35C A37U G50C C66U the yeast fitness was 0.569. In the case of C22U U26A C29U G52C, the yeast fitness is reported as 0.624. In the case of G23A C29G G68C, the yeast fitness is reported as no more than 0.5. Work on C22U G44A yielded a yeast fitness of 0.865. For C22U G63A A70C, the yeast fitness was 0.508. For C22U C49A, the yeast fitness was 0.682. C22U U32G C34U A40G A70U showed a yeast fitness of 0.563. In the case of C22U U54G A65G G68U A70C, the yeast fitness is reported as no more than 0.5. For C22U G51C C61G, the yeast fitness was 0.556. C22U C33G C60U C62G gave a yeast fitness of 0.594. In the case of C22U C27U A42U A43U U47C, the yeast fitness is reported as no more than 0.5. For C22U C31G A36U, the yeast fitness was no more than 0.5. Work on C22U C46G C49G A57G yielded a yeast fitness of no more than 0.5. Work on C22U G52A yielded a yeast fitness of 0.675. For C22U C29G A42G, the yeast fitness was 0.697. Work on C22U C30G U54C C62G A65U yielded a yeast fitness of no more than 0.5. C22U C31G U35A C49U C66U G67A showed a yeast fitness of no more than 0.5. For C22U G56C A57C C61G, the yeast fitness was no more than 0.5. In the case of C22U C24A G56A A70U, the yeast fitness is reported as no more than 0.5. In the case of C22U C30U A57C, the yeast fitness is reported as 0.528. Variant C22U U32C C46U U54G A70U has a yeast fitness of 0.655. Variant C22U C24A C27U A43C has a yeast fitness of no more than 0.5. C22U U35A C66U showed a yeast fitness of no more than 0.5. Work on C22U C61A C62U yielded a yeast fitness of 0.586. With C22U C33G G41C G56C G58A G63C A65U the yeast fitness was no more than 0.5. Work on C22U G44C G63A yielded a yeast fitness of no more than 0.5. C22U C29U A37U showed a yeast fitness of no more than 0.5. With C22U C27U A37G the yeast fitness was 0.643. For C22U C30U A37G G68A, the yeast fitness was no more than 0.5. In the case of G23A A65C, the yeast fitness is reported as 0.816. G23A A65U gave a yeast fitness of 0.916. G23A A65G gave a yeast fitness of 0.907. C22U C30A C31U gave a yeast fitness of no more than 0.5. With C22U U28A A37U C61U the yeast fitness was 0.552. C22U C29G gave a yeast fitness of 0.657. With C22U C24A C29A A36C the yeast fitness was no more than 0.5. C22U G51C G67A showed a yeast fitness of 0.604. For G23A C27A A57U, the yeast fitness was 0.634. Work on C22U C31G G51C C62A yielded a yeast fitness of no more than 0.5. C22U U35C C49U gave a yeast fitness of no more than 0.5. C22U G25A G48C A57G showed a yeast fitness of no more than 0.5. Work on G23A C29G C30G C49A G56C C61U yielded a yeast fitness of 0.702. In the case of C22U C27U C33A C60U C62G, the yeast fitness is reported as 0.558. Variant C22U U28A C34G G38A G51A has a yeast fitness of no more than 0.5. In the case of C22U A43G A57U, the yeast fitness is reported as 0.59. In the case of G23A A40C C55G, the yeast fitness is reported as no more than 0.5. Work on C22U G50A G56A yielded a yeast fitness of 0.793. In the case of C22U C33G C34A A43C C55U, the yeast fitness is reported as no more than 0.5. For C22U C27G U28G U32G, the yeast fitness was no more than 0.5. With G23A C27U C34U A45C A65C the yeast fitness was 0.532. With C22U C27U C33A the yeast fitness was no more than 0.5. Work on G23A A36U G39C yielded a yeast fitness of 0.518. C22U A43U C49U C55G C61U showed a yeast fitness of 0.534. Work on C22U C24U U28C C29G C33A G68C yielded a yeast fitness of 0.569. Work on C22U C24U G50C yielded a yeast fitness of 0.618. Work on C22U C27G A57C yielded a yeast fitness of no more than 0.5. Variant C22U U32C C46U U54G has a yeast fitness of 0.593. Variant C22U C46A C61U has a yeast fitness of no more than 0.5. G23A A43G showed a yeast fitness of 0.684. G23A A43C gave a yeast fitness of 0.826. Variant G23A A43U has a yeast fitness of 0.699. For C22U C24G A65U, the yeast fitness was no more than 0.5. Variant C22U C34G G39A has a yeast fitness of no more than 0.5. In the case of C22U C24G U35C G56C, the yeast fitness is reported as no more than 0.5. Variant C22U A43C U53C C62G has a yeast fitness of no more than 0.5. C22U C24A A43U A57G gave a yeast fitness of no more than 0.5. For C22U G48A C55A G58C, the yeast fitness was no more than 0.5. Work on C22U U28C yielded a yeast fitness of 0.736. Work on C22U C60U G67A yielded a yeast fitness of 0.643. Work on C22U C31G yielded a yeast fitness of 0.834. C22U C31U showed a yeast fitness of 0.94. With G23A A69C the yeast fitness was 0.793. With G23A A69U the yeast fitness was 0.726. Variant C22U G23A has a yeast fitness of 0.591. Work on C22U G23C yielded a yeast fitness of 0.722. In the case of C22U G48A G56A C60U, the yeast fitness is reported as no more than 0.5.
